This is an account of results in publication PMC4091826 (Molecular Biology of the Cell, 2014).

Positions count from the first letter of the chain named. In names and notes the source's numbering stands. Entries after “also recorded” stand apart in the source; their conditions may differ. No end group written: not given here.

B1: Ssc1 E467A suppressor S205 (E467A, N508K), purified (natural protein, S. cerevisiae, UniProt P0CS90 24-654, looked up)
chain: QSTKVQGSVIGIDLGTTNSAVAIMEGKVPKIIENAEGSRTTPSVVAFTKEGERLVGIPAKRQAVVNPENTLFATKRLIGRRFEDAEVQRDIKQVPYKIVKHSNGDAWVEARGQTYSPAQIGGFVLNKMKETAEAYLGKPVKNAVVTVPAYFNDSQRQATKDAGQIVGLNVLRVVNEPTAAALAYGLEKSDSKVVAVFDLGGGTFDISILDIDNGVFEVKSTNGDTHLGGEDFDIYLLREIVSRFKTETGIDLENDRMAIQRIREAAEKAKIELSSTVSTEINLPFITADASGPKHINMKFSRAQFETLTAPLVKRTVDPVKKALKDAGLSTSDISEVLLVGGMSRMPKVVETVKSLFGKDPSKAVNPDEAVAIGAAVQGAVLSGEVTDVLLLDVTPLSLGIETLGGVFTRLIPRNTTIPTKKSQIFSTAAAGQTSVEIRVFQGARELVRDNKLIGNFTLAGIPPAPKGVPQIEVTFDIDADGIIKVSARDKATNKDSSITVAGSSGLSENEIEQMVNDAEKFKSQDEARKQAIETANKADQLANDTENSLKEFEGKVDKAEAQKVRDQITSLKELVARVQGGEEVNAEELKTKTEELQTSSMKLFEQLYKNDSNNNNNNNGNNAESGETKQ
B2: E467A-D411R (protein)
chain: B1 chain with D388R, K485N
modifications: left off: His6, end not stated, state not stated
B3: D411R (protein)
chain: B1 chain with D388R, A444E, K485N
modifications: left off: His6, end not stated, state not stated
B4: Q465A (protein)
chain: B1 chain with Q442A, A444E, K485N
modifications: left off: His6, end not stated, state not stated
B5: G466E (protein)
chain: B1 chain with G443E, A444E, K485N
modifications: left off: His6, end not stated, state not stated
B6: WT Ssc1: Wild type Ssc1 (His6), yeast mtHsp70 (protein)
chain: B1 chain with A444E, K485N
modifications: left off: His6, end not stated, state not stated
B7: D416R (protein)
chain: B1 chain with D393R, A444E, K485N
modifications: left off: His6, end not stated, state not stated
B8: S209 (protein)
chain: B1 chain with K467R, K485N
modifications: left off: His6, end not stated, state not stated
B9: Ssc1 E467A suppressor S207 (E467A, N508T), purified (natural protein, S. cerevisiae, UniProt P0CS90 24-654, looked up)
chain: B1 chain with K485T
B10: Ssc1 E467A suppressor S208 (E467A, D519G), purified (natural protein, S. cerevisiae, UniProt P0CS90 24-654, looked up)
chain: B1 chain with K485N, D496G
B11: fluorescein-labeled P5 peptide (peptide)
peptide: CALLLSAPRR
modifications: also: fluorescein label, position not given here
B12: Ssc1 E467A suppressor S209 (E467A, K490R), purified (natural protein, S. cerevisiae, UniProt P0CS90 24-654, looked up)
chain: B1 chain with K467R, K485N

Data set [1] has as its system human mtHsp70. In words: Stimulation of ATPase activity by P5 peptide, human mtHsp70. In kind it is biochemical. As to conditions: 250-fold molar excess of P5; Figure 1D. Summed up:
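Human mtHsp70[ATP] complexes were formed by incubating 100 μg protein with 50 μM ATP and 25 μCi [γ-32P]ATP on ice for 3 min in buffer A (25 mM HEPES-KOH pH 7.5, 100 mM KCl, 10 mM Mg(OAc)2). Complexes were isolated by Sephadex G50 (1 μM protein) and snap-frozen. Single-turnover hydrolysis was run at 25°C in buffer A, either alone (basal) or with P5 peptide.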

The test system of data set [2] is human mtHsp70. Particulars: versus wild type; ref Goswami et al., 2010; cited from earlier work.
Data set [3] deals with human mtHsp70. Particulars: ref Goswami et al., 2010; cited from earlier work.
The target of data set [4] is B11. Nature of the data set: fluorescence polarisation. (Polarisation of emitted light reports the rotation of a fluorescent probe.)
Data set [5] relates to Ssc1. In words: Stimulation of ATPase activity by P5 peptide, Ssc1. In kind it is biochemical, S. cerevisiae. Particulars: 100-fold molar excess P5, single-turnover.
Data set [6] deals with Ssc1. In words: ATP-induced substrate release by fluorescence anisotropy, Ssc1. The format is biochemical, S. cerevisiae. As to conditions: 2.5 mM ATP, 5 μM Ssc1[F-P5]; for ATP-induced substrate release, in words: 5 min.
The subject of data set [7] is Ssc1. In words: Tryptophan fluorescence quenching upon ATP binding, Ssc1. The format is biochemical, S. cerevisiae. Particulars: 2.5 μM protein, 1000-fold excess ATP, wild type set at 100%.
The test system of a further data set is yeast cells. Nature of the data set: Growth phenotype. In kind it is cell-based, S. cerevisiae. Particulars: minimal medium or 5-FOA medium, serial dilutions.
The test system of data set [8] is Ssc1. Nature of the data set: Single-turnover basal ATPase assay, Ssc1. In kind it is biochemical, S. cerevisiae. Particulars: 25°C; for fold increase in basal ATPase activity: buffer A, versus wild type.
Data set [9] has as its system Ssc1. Nature of the data set: Limited proteolytic cleavage by trypsin. In kind it is biochemical, S. cerevisiae. Particulars: 1:100 (wt/wt) trypsin, 25°C, SDS-PAGE.
The subject of a further data set is Tim44. Nature of the data set: Coimmunoprecipitation of Ssc1 with Tim44. In kind it is binding, S. cerevisiae. As to conditions: mitochondrial lysates, anti-Ssc1, presence or absence of 1 mM ATP; Figure 6A.
Data set [10] deals with T1, Ssc1 (yeast mtHsp70), wild type, hexahistidine-tagged, purified (S. cerevisiae, UniProt P0CS90 24-654). Nature of the data set: fluorescence polarisation.
Data set [11] addresses T2, Ssc1 E467A, hexahistidine-tagged, purified (S. cerevisiae, UniProt P0CS90 24-654, E467A). In words: fluorescence polarisation.
Data set [12] concerns the target human mtHsp70, wild type, hexahistidine-tagged, purified (human, UniProt P38646 47-679). In words: fluorescence polarisation.
The target of data set [13] is T1, Ssc1 (yeast mtHsp70), wild type, …. In words: fluorescence polarisation. The source holds these as a separate data set.
The target of data set [14] is T2, Ssc1 E467A, hexahistidine-tagged, …. In words: fluorescence polarisation. The source holds these as a separate data set.
For data set [15], the target named is T1, Ssc1 (yeast mtHsp70), wild type, …. Nature of the data set: fluorescence polarisation. This is another data set of the same source.
Target sequence in this assay (P0CS90 24-654): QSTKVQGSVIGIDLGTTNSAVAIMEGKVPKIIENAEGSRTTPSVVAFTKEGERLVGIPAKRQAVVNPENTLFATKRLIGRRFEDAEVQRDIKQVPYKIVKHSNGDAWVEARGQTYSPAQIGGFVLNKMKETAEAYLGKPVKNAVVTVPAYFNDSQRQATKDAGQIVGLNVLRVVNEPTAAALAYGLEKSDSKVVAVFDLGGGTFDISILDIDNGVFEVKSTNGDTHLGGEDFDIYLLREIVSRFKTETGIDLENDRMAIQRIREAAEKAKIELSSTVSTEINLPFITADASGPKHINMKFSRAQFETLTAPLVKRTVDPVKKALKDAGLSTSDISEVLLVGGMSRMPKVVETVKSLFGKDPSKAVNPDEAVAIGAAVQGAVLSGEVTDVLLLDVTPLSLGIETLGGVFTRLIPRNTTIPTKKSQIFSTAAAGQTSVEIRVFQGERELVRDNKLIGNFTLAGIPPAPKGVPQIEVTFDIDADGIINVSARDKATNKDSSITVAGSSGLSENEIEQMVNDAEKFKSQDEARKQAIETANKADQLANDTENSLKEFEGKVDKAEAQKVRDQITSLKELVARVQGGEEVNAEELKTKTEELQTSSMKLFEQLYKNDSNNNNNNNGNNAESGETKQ
For data set [16], the target named is T2, Ssc1 E467A, hexahistidine-tagged, …. Nature of the data set: fluorescence polarisation. This is another data set of the same source.
A further data set addresses Ssc1 D411R, purified (S. cerevisiae, UniProt P0CS90 24-654, D411R). In words: fluorescence polarisation.
For data set [17], the target named is Ssc1 E467A-D411R, purified (S. cerevisiae, UniProt P0CS90 24-654, D411R | E467A). Nature of the data set: fluorescence polarisation.

Chain of human mtHsp70, wild type, hexahistidine-tagged, purified (P38646 47-679): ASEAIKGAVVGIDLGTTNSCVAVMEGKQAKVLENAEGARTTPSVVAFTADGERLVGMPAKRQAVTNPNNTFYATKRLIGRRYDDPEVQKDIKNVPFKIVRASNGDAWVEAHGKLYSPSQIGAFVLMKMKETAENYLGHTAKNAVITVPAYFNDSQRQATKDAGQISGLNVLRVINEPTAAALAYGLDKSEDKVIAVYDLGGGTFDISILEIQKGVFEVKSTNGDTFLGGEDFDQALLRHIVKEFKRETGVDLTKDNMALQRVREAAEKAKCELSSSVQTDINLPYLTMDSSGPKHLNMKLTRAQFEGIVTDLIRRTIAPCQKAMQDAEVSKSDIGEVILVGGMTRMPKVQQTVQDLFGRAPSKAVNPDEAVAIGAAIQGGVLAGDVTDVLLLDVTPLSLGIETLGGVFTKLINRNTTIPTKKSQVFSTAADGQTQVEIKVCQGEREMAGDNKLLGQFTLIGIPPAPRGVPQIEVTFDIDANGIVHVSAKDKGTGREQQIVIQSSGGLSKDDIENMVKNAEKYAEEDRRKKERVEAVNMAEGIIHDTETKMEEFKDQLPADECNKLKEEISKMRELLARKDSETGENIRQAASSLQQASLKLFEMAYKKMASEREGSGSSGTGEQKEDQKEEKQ

For mtHsp70G489E, the “stimulation of ATPase activity by P5 substrate peptide, in words” value with human mtHsp70 [1] is on record as “marked decrease in stimulation of ATPase activity by P5 substrate peptide”. Also, in the data set with human mtHsp70 [2], the “elevated basal rate of ATP hydrolysis” value was “fivefold elevated”. Also, in the data set with human mtHsp70 [3], the “loss in stimulation of ATPase activity by peptide substrates” value is reported as 70%.

With B1, the “substrate release upon ATP binding” value in data set [4] was more than 50%.

Regarding B2, the “stimulation of ATPase activity by P5, in words” value (shortened to “stimulation … by P5, in words”) in the data set with Ssc1 [5] is listed as “severely impaired stimulation by substrate”. In addition, the “ATP-induced substrate release, in words” value in the data set on Ssc1 [6] is “markedly compromised in ATP-dependent conformational changes required for release of bound substrate”. In the data set on Ssc1 [7], the “tryptophan fluorescence quenching upon ATP binding, in words” value is reported as “markedly compromised”. Besides, the “growth phenotype, in words” value in the data set on yeast cells was “lethal, as demonstrated by lack of growth on 5-FOA”.

As for B3, the “fold increase in basal ATPase activity” value in the data set on Ssc1 [8] was “twofold increase”. In addition, the “stimulation … by P5, in words” value with Ssc1 [5] is listed as “modest reductions in stimulation of ATPase activity by substrate”. For the same molecule, the “ATP-induced substrate release, in words” value in the data set with Ssc1 [6] was “modest reductions”. In addition, the “tryptophan fluorescence quenching upon ATP binding, in words” value in the data set on Ssc1 [7] was “modest reductions”. For the same molecule, in the data set on yeast cells, the “growth phenotype, in words” value is “did not result in a growth defect; also recorded: completely viable”.

As to B4, in the data set with Ssc1 [8], the “fold increase in basal ATPase activity” value worked out at 2.25 fold. Further, in the data set with yeast cells, the “growth phenotype, in words” value was “viable at 30 °C but displayed temperature sensitivity at 34 and 37 °C”.

With B5, the “fold increase in basal ATPase activity” value in the data set with Ssc1 [8] was found to be 11 fold. The “growth phenotype, in words” value in the data set with yeast cells is “lethal and unable to grow on 5-FOA medium”.

With B6, in the data set with Ssc1 [9], the “trypsin cleavage pattern, in words” value was “limited proteolysis pattern, leading to formation of stable 30-kDa fragments”. The “interaction with Tim44, in words” value with Tim44 is “robust interaction with Tim44 in the absence of ATP, and this binding was sensitive to the presence of ATP”.

On to B7, for which the “fold increase in basal ATPase activity” value with Ssc1 [8] is listed as 4.5 fold. In the data set on Ssc1 [5], the “stimulation … by P5, in words” value was “stimulated fivefold less by P5 as compared with the wild-type protein”. Further, the “substrate (peptide) release upon ATP addition” value with Ssc1 [6] (anisotropy decrease up to 5 min) was less than 10%. In the data set with Ssc1 [7], the “tryptophan fluorescence quenching upon ATP binding, in words” value was “significantly lowered quenching of tryptophan fluorescence”. For the same molecule, the “growth phenotype, in words” value in the data set on yeast cells is “severe growth defect, as evidenced by its inviability on 5-FOA medium; also recorded: inviable”.

Regarding B8, the “basal ATPase activity, in words” value in the data set on Ssc1 [8] is “able to suppress the elevated basal activity of the mutant”. For the same molecule, the “stimulation … by P5, in words” value with Ssc1 [5] is listed as “could stimulate ATPase activity similar to wild-type levels; also recorded: augment peptide-mediated ATPase stimulation”.

For B9, the “substrate release upon ATP binding” value in data set [4] is more than 50%.

In the case of B10, the “substrate release upon ATP binding” value in [4] was more than 50%.

The term kon denotes a measure of how fast the partners come together. A lower kon goes with slower complex formation. As usually defined, the koff is a measure of how fast the partners let go of each other. A higher koff goes with fast dissociation. A word on the Kd: it is the equilibrium constant for the complex coming apart. Higher therefore signals lower affinity. For B11, the kon came out at 14000 M⁻¹ s⁻¹ in [10] and 3400 M⁻¹ s⁻¹ in data set [11]. Moreover, the binding result is on record as “binds” in [12]; “binds” with Ssc1 D411R, purified; “binds” in [17]. Also, the koff in data set [13] came out at 0.0023 ± 3.47e-05 s⁻¹; in data set [14] it was 0.0039 ± 0.000131 s⁻¹. Moreover, the results for the Kd in data set [15] and in [16] were 200 ± 37 nM and 1750 ± 269 nM, respectively.

As to B12, the “substrate release upon ATP binding” value in data set [4] is more than 50%.
